Screening results deposited in PubChem BioAssay by several laboratories.
M1 agonist: M1 muscarinic receptor agonists, primary screen, CHO-M1 cells, Fluo-4 calcium, agonist mode; hit rate 3% among 64,000; Muscarinic acetylcholine receptor M1; Fluo-4 calcium fluorescence; hits give high values; B-score at 10 µM; AID 626, 2007;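 active means fluorescence rise, raw or as B-score row- and column-corrected plate score, outside the 99.7% band of its plate's samples, either direction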
mHtt clearance: clearance of mutant huntingtin inclusions, primary screen, imaging, HeLa Exon1htt(103Q)mCFP, confocal imaging; aggregate imaging; zero = plate's median compound well; inhibition, % at 1.5 µM; hit rate 0.42% among 47,000;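 active means inhibition of aggregate fluorescence above about 70%, also judged a hit by eye on the cell image, limit read from the data, passing the limit was not always enough; inconclusive means no rule stated for this call; inactive means not judged a hit on image review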;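 further: cells exposed to compound for three days before fixation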
RORA act: activators of orphan receptor RORA, primary screen, cell-based, luminescence; activation, % at 10 µM; AID 560, 2006; CHO-K1 Gal4-RORA LBD luciferase reporter; percent increase over mock-subtracted basal signal; hit rate 1.5% among 65,000; Nuclear receptor ROR-alpha (Homo sapiens), P35398;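 active means activation above the mean of all tested compounds plus 3 SD, cut at about 49% in these data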
M1 antag: antagonists of rat M1 muscarinic receptor; Muscarinic acetylcholine receptor M1 (Rattus norvegicus), P08482; CHO-M1 cells, Fluo-4 calcium, ACh EC80 antagonist mode; hits give low values; B-score at 10 µM; hit rate 3.4% among 64,000;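 active means calcium fluorescence response, raw or row-and-column corrected B-score, differing from the plate sample mean either way at a set confidence level, mostly lower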
D1 mod: D1 CRE-luciferase signal change, two-sided – cell-based, HEK293 D1, dopamine EC30, D1 allosteric modulator project, primary screen; D(1A) dopamine receptor (Homo sapiens), P21728; dopamine EC30 potentiation; actives deviate in either direction; B-score at 10 µM; hit rate 5.9% among 58,000; AID 641, 2007;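 active means luminescence count or its row- and column-corrected plate score outside the 99.7% band of the plate's sample wells, on either side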
SF-1 act: activators of human SF-1, primary screen, cell-based, CHO-K1, Gal4-SF-1 LBD, luciferase luminescence | CHO-K1 Gal4-SF-1 LBD luciferase reporter; % increase over DMSO SF-1-specific signal | activation, % at 10 µM | hit rate 1.9% among 65,000 | AID 522, 2006;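 active means activation above the mean activation of all tested compounds plus 3 SD, cut at about 50% in these data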
Target sequence (Q13285 whole entry, looked up, the tested form may be a part): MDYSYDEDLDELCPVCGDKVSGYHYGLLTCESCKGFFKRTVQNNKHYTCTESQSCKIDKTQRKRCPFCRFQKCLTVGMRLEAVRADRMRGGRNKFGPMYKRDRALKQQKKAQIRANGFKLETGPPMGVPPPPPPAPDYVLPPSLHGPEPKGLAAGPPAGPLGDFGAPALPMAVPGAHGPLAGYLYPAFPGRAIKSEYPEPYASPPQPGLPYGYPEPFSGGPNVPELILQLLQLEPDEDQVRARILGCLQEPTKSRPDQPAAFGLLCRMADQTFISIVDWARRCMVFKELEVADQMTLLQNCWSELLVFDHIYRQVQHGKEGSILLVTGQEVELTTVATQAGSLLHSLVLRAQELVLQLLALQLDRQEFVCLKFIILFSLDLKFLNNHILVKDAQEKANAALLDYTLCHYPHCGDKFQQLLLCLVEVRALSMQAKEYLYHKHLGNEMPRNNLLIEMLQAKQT
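Assay system: CHO-K1 cells co-transfected with Gal4 DBD–human SF-1 LBD, 5xGal4 luciferase reporter; doses: 10 µM only; incubation: 20 h compound exposure at 37 °C after 1 h cell settling; signal: luciferase light emission; evaluation: percent activation versus DMSO; repeats: one test per compound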
Hits are given with their value; 0 = inactive; ? = inconclusive; - = no result given. Shown are actives, neighbours in structure and some others; about 11% of the full set was active somewhere.

SMILES	M1 agonist	mHtt clearance	RORA act	M1 antag	D1 mod	SF-1 act
Cn1c(CN2CCCC2)nc2cc(NC(=O)c3ccco3)ccc21	0	-	0	0	0	50
COc1ccc(C)cc1Cn1c(S(C)(=O)=O)nc2ccccc21	0	-	0	0	0	0
CC1(C)C=Cc2c(c3ccccc3[nH]c2=O)O1	0	0	0	0	0	0
CCCc1nc(Nc2nc3ccccc3o2)nc(C)c1C(=O)OCC	0	0	49	0	0	81
Cc1ccc(S(=O)(=O)N2CCN(S(=O)(=O)c3ccc(C)cc3)C2c2ccccc2)cc1	-	0	-	-	-	-
COc1ccc(-c2nc(-c3ccncc3)no2)cc1OC	0	-	67.6	0	-	73.8
CCOc1ccccc1CNS(=O)(=O)c1ccc2[nH]c(=O)sc2c1	0	-	0	0	0	0
O=C(CSc1nnc(-c2ccco2)o1)NC1CCCCC1	-	-	-	-	0	-
O=C1NC(c2ccc3c(c2)OCO3)Nc2ccccc21 (centres undefined)	0	-	62.9	0	0	71.9
Cc1c(Cl)ccc2c1NC(=O)C21NC(CCC(N)=O)[C@H]2C(=O)N(c3ccc(Cl)cc3)C(=O)[C@H]21 (some centres undefined)	0	0	0	1.81	0	0
CCC(C)NC(=O)c1cc(-c2ccc(OC)cc2)on1 (centres undefined)	0	-	59.9	0	0	0
Cc1ccc(NC(=O)c2ocnc2C)cc1Cl	0	0	61.4	0	0	71.9
C=CCN(CC=C)C(=O)C1CCC(C(=O)N(CC=C)CC=C)CC1 (centres undefined)	0	0	0	0	0	0
CCOC(=O)c1c(NC(=O)CN2CCOCC2)sc2c1CCCC2	0	-	0	0	0	0
CCOC(=O)N1CCC(NC(=O)CCC(=O)N2CCOc3ccc(C)cc32)CC1	0	0	0	3.3	0	0
Cc1ccnn1CCSCC(=O)O	-	0	-	-	-	-
O=C(Nc1ncc(Cc2ccccc2)s1)c1cccs1	0	0	0	0	0	0
CN(C(=O)CSc1nnc(-c2ccco2)o1)C1CCCCC1	0	0	50.1	0	0	0
CCCC(=O)Nc1cc(Cl)ccc1N1CCN(C(=O)CC)CC1	0	0	0	0	0	0
COc1ccc(OC)c(S(=O)(=O)NCCc2ccccc2)c1	0	0	0	0	-	0
Cc1nc(NC2=NCN(Cc3ccco3)CN2)nc2ccccc12	0	-	0	-2.9	0	0
COc1ccc2nc(NC(=O)C3COc4ccccc4O3)sc2c1 (centres undefined)	0	-	0	0	-4.78	0
Cc1cc(OCC(=O)NCc2nc(-c3ccccc3)no2)c(C)cc1Br	-	-	0	-	0	0
CC(C)(C)c1ccc(OCCn2ccccc2=O)cc1	0	-	0	0	-	67.1
CNC(=O)c1csc(-c2ccc(C)cc2)n1	-	0	-	-	-	-
SMILES	M1 agonist	mHtt clearance	RORA act	M1 antag	D1 mod	SF-1 act
CCOc1ccc(N(CC(=O)Nc2ccc(OC)cc2)S(C)(=O)=O)cc1	0	0	61	0	0	0
NC(=O)c1oc2ccc(Cl)cc2c1NC(=O)CN1CCOCC1	0	-	0	0	0	0
Cc1ccc(-c2cc(-c3ccc(Cl)cc3)c(C#N)c(N)n2)o1	0	-	0	0	0	0
CS(=O)(=O)N1CCN(c2ccc(NC(=O)c3ccc(Br)o3)cc2)CC1	0	0	0	0	0	56.4
COc1ccc(C2C(C(N)=O)=C(C)Nc3nc(-c4ccccc4Cl)nn32)c(OC)c1 (centres undefined)	0	-	0	0	0	0
CC(=O)c1c(C)[nH]c(C(=O)Nc2ccc3c(c2)OCCO3)c1C	0	-	0	0	-2.7	61
CCCCCSc1nc2c(c(=O)[nH]c(=O)n2C)n1CC	0	-	0	0	8.99	0
CC(C)Cc1nc2oc3c(NCc4cccnc4)ncnc3c2c2c1CCC2	0	0	0	0	4.78	0
